The target of experiment [1] is 5-hydroxytryptamine receptor 1D (Homo sapiens) (UniProt P28221). As to the kind of experiment: Binding affinity to human 5HT1D receptor by radioligand binding assay. In short, it runs like this: (§1)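 In vitro radioligand displacement binding on cell lines expressing the appropriate human serotonin receptor subtype. Affinity is expressed as Ki (nM), each the mean of at least two determinations.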

The target in experiment [2] is T1, 5-hydroxytryptamine receptor 1A (Homo sapiens) (UniProt P08908).
T1 sequence (whole entry): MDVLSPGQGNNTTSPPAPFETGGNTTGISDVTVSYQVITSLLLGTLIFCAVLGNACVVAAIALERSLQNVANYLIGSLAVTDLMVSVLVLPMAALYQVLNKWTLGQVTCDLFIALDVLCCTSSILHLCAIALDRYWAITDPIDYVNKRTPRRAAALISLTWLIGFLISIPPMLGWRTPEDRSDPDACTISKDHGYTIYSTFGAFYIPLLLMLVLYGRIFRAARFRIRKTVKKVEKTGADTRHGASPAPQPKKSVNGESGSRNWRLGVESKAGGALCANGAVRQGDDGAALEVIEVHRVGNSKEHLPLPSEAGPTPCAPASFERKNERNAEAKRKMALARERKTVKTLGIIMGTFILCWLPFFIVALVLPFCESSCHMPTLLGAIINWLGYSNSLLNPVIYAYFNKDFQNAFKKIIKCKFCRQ
As to the kind of experiment: Binding affinity to human 5HT1A receptor by radioligand binding assay. Summed up:
as §1

Experiment [3] deals with 5-hydroxytryptamine receptor 1D (Homo sapiens) (UniProt P28221). The experiment is described as follows: Inhibition of radioligand binding to human 5HT1D receptor at 10 uM. Summed up: (§2)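 Single-concentration radioligand displacement at 10 µM test compound in cell lines expressing the human 5-HT1A, 5-HT1B or 5-HT1D receptor. Read-out is percent inhibition of radioligand binding.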

In experiment [4] the target is 5-hydroxytryptamine receptor 1B (Homo sapiens) (UniProt P28222). The experiment is described as follows: Binding affinity to human 5HT1B receptor by radioligand binding assay. Summed up: as §1
The target in experiment [5] is T1, 5-hydroxytryptamine receptor 1A (Homo sapiens). The experiment is described as follows: Inhibition of radioligand binding to human 5HT1A receptor at 10 uM. Summed up: as §2
Experiment [6] has as its target 5-hydroxytryptamine receptor 1B (Homo sapiens) (UniProt P28222). The experiment is described as follows: Inhibition of radioligand binding to human 5HT1B receptor at 10 uM. Summed up:
as §2

In experiment [7] the target is 5-HT1A/5-HT1F (Homo sapiens) (UniProt P30939+P08908). The experiment is described as follows: Selectivity index, ratio of Ki for human 5HT1A receptor to Ki for human 5HT1F receptor. Summed up: (§3)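 Ratio of the Ki at the 5-HT1A, 5-HT1B or 5-HT1D receptor to the Ki at the 5-HT1F receptor. Each Ki comes from at least two radioligand binding determinations in cell lines expressing the human receptor.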

Experiment [8] deals with T2, 5-hydroxytryptamine receptor 1F (Homo sapiens, UniProt P30939).
T2 sequence (P30939 whole entry): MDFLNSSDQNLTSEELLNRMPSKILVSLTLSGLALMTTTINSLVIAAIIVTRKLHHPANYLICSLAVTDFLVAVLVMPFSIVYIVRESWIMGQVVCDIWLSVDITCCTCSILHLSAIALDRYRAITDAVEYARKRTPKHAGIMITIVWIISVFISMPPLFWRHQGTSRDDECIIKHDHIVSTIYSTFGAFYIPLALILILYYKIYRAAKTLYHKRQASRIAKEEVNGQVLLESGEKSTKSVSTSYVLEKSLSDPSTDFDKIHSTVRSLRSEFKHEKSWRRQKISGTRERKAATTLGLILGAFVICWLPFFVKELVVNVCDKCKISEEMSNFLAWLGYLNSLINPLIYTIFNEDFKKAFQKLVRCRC
As to the kind of experiment: Binding affinity to human 5HT1F receptor by radioligand binding assay. In short, it runs like this:
as §1

The target in experiment [9] is 5-HT1D/5-HT1F (Homo sapiens) (UniProt P30939+P28221). As to the kind of experiment: Selectivity index, ratio of Ki for human 5HT1D receptor to Ki for human 5HT1F receptor. Summed up: as §3
Experiment [10] concerns the target T2, 5-hydroxytryptamine receptor 1F. As to the kind of experiment: Agonist activity at human 5HT1F receptor expressed in LM(tk-) cells by [35S]GTPgammaS binding assay. Type of experiment: functional, cell-based. In general terms: GTPγS resists hydrolysis and so accumulates on activated G proteins.
Experiment [11] addresses T3, 5-hydroxytryptamine receptor 1F (Homo sapiens) (UniProt P30939).
T3 sequence (whole entry): T2 sequence (P30939 whole entry)
The experiment is described as follows: Agonist activity at human 5HT1F receptor expressed in LM(tk-) cells by [35S]GTPgammaS binding assay relative to 5-HT. Type of experiment: functional, cell-based.

Experiment [12] addresses 5-HT1B/5-HT1F (Homo sapiens) (UniProt P30939+P28222). The experiment is described as follows: Selectivity index, ratio of Ki for human 5HT1B receptor to Ki for human 5HT1F receptor. Summed up: as §3

The structures appear in SMILES notation. The source made the active and inactive calls. No cut-off for these calls is given here.

Results on 14 compounds are retold here after ChEMBL document CHEMBL3616417, “Discovery of selective N-[3-(1-methyl-piperidine-4-carbonyl)-phenyl]-benzamide-based 5-HT₁ F receptor agonists: Evolution from bicyclic to monocyclic cores” (Bioorg Med Chem Lett, 2015).

The inhibition is the drop in the measured response relative to a control, in per cent. Read a low inhibition as a response near the control. Broadly, the Ki is the dissociation constant of the complex between target and ligand, obtained from inhibition or displacement. Low values mean tighter binding, high ones weaker binding. As usually defined, the EC50 is the concentration giving half of the maximal effect. In general, Emax refers to the greatest response seen or fitted, relative to the assay's reference.

5-hydroxytryptamine receptor 1B (Homo sapiens), sequence (P28222 whole entry): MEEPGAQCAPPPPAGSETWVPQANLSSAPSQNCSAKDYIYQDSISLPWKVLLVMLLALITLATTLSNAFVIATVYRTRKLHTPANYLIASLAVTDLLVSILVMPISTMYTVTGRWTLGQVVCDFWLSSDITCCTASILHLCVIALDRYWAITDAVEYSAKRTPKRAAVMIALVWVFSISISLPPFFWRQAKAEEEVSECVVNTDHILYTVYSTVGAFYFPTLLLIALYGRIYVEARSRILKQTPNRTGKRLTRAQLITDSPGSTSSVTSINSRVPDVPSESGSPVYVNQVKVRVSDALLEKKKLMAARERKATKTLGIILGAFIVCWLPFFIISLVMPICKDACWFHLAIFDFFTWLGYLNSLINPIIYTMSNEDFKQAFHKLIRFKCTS
5-HT1B/5-HT1F (Homo sapiens), sequence (P28222 whole entry, looked up, one chain of several): as the sequence (P28222 whole entry) above
5-hydroxytryptamine receptor 1D (Homo sapiens), sequence (P28221 whole entry): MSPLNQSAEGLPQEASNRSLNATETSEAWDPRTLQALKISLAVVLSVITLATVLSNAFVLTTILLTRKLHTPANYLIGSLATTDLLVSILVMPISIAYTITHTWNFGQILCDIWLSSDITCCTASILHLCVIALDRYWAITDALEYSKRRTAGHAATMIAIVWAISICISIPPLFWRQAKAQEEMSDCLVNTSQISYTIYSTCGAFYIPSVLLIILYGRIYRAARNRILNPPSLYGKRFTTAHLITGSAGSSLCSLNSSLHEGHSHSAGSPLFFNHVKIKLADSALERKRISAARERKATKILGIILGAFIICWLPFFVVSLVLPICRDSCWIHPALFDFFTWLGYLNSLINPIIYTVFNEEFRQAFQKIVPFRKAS
5-HT1D/5-HT1F (Homo sapiens), sequence (P28221 whole entry, looked up, one chain of several): as the sequence (P28221 whole entry) above

On to `CN1CCC(C(=O)c2cc(NC(=O)c3ccc(F)cc3)ccn2)CC1`, for which the result in experiment [1], in experiment [2] and in [4] was inactive. Moreover, the inhibition in experiment [3], in [5] and in experiment [6] was below 50% throughout.
Regarding `CN1CCC(C(=O)c2cncc(NC(=O)c3ccc(F)cc3)c2)CC1`, the values for the Ratio Ki in experiment [7] and in experiment [9] were 1 and 0.6, respectively. The compound further displayed a Ki in experiment [8] of 3200 nM. For the same compound, the outcome in experiment [4] was inactive. In experiment [6], this compound registered an inhibition below 50%.
As for `CN1CCC(C(=O)c2cccc(NC(=O)c3ccc(F)cc3)n2)CC1`, the figures for the Ratio Ki in experiment [7] and in [9] were 91 and 110, respectively. The compound also registered an EC50 in experiment [10] of 110 nM. In addition, the Ki in experiment [8] amounted to 9.5 nM. Besides, the Emax in [11] came out at 90%. Moreover, the result in [4] was inactive. The compound also had an inhibition in experiment [6] below 50%.
Consider `CN1CCC(C(=O)c2ccnc(NC(=O)c3ccc(F)cc3)c2)CC1`, for which the values for the Ratio Ki in [7], in experiment [9] and in experiment [12] were 0.7, 0.5 and 2, respectively. In [8], this compound gave an inhibition constant Ki of 2400 nM.
Take `CN1CCC(C(=O)c2cc(NC(=O)c3ccc(F)cc3)ccc2F)CC1`: the outcome in experiment [1], in experiment [2] and in [4] was inactive. In experiment [8], this compound showed a Ki of 1300 nM. Besides, the inhibition in experiment [3], in [5] and in experiment [6] was below 50% in each case.
For the compound `CN1CCC(C(=O)c2ccc(F)c(NC(=O)c3ccc(F)cc3)c2)CC1`, in experiment [7], the Ratio Ki is 2. Further, the outcome in experiment [1] and in experiment [4] was inactive. This compound gave an inhibition constant Ki in experiment [8] of 530 nM. Also, the inhibition in [3] and in experiment [6] was below 50% in each case.
Consider `CN1CCC(C(=O)c2cccc(NC(=O)c3ccc(F)cc3)c2O)CC1`, for which the result in experiment [1] and in experiment [2] was inactive. The same compound showed an inhibition constant (Ki) in experiment [8] of 1100 nM. In addition, the inhibition in experiment [3] and in experiment [5] was below 50% throughout. For the same compound, the Ratio Ki in [12] turned out to be 2.5.
For `CN1CCC(C(=O)c2cccc(NC(=O)c3ccc(F)cc3)c2F)CC1`, in [10], it took 55 nM to reach a half-maximal effect (EC50). In addition, the outcome in [1], in [2] and in experiment [4] was inactive. In experiment [8], this compound had a Ki of 8.3 nM. The maximal effect (Emax) in experiment [11] worked out at 85%. The inhibition in experiment [3], in experiment [5] and in [6] was below 50% in each case.
`Cc1c(NC(=O)c2ccc(F)cc2)cccc1C(=O)C1CCN(C)CC1`: the result in experiment [1], in experiment [2] and in [4] was inactive. The compound further showed an inhibitory constant (Ki) in experiment [8] of 870 nM. For the same compound, the inhibition in experiment [3], in [5] and in [6] was below 50% each time.
Take `COc1c(NC(=O)c2ccc(F)cc2)cccc1C(=O)C1CCN(C)CC1`: the Ratio Ki in [7] came to 0.5; in [9], 3.4; in experiment [12] it was 4.3. The affinity in experiment [8] corresponds to a Ki of 610 nM.
For the compound `CN1CCC(C(=O)c2cc(F)cc(NC(=O)c3ccc(F)cc3)c2)CC1`, the Ratio Ki in experiment [7] was found to be 22. The result in experiment [1] and in [4] was inactive. In experiment [8], this compound had an inhibition constant Ki of 41 nM. Also, the inhibition in [3] and in [6] was below 50% each time.
As for `CN1CCC(c2c[nH]c3ccc(NC(=O)c4ccc(F)cc4)cc23)CC1`, the values for the Ratio Ki in experiment [7], in experiment [9] and in experiment [12] were 5, 98 and 54, respectively.
Regarding `CN1CCC(C(=O)c2cccc(NC(=O)c3ccc(F)cc3)c2Cl)CC1`, the Ratio Ki amounted to 0.3 in [7], 0.2 in [9] and 1.6 in experiment [12]. This compound also registered a Ki in [8] of 1700 nM.
With `CN1CCC(C(=O)c2cccc(NC(=O)c3ccc(F)cc3)c2)CC1`, the Ratio Ki in experiment [7] worked out at 170; in experiment [9] it was 730. In experiment [10], this compound came in with a concentration for a half-maximal effect (EC50) of 87 nM. In addition, the inhibition constant Ki in [8] was determined as 5.1 nM. In experiment [11], this compound returned a maximum response (Emax) of 79%. Moreover, the outcome in [4] was inactive. The same compound returned an inhibition in experiment [6] below 50%.
